According to PMC6583897 (International journal of pharmaceutics, 2018):

Columns and labels:
CYP3A4 = conditions: ref Yao et al., 2006; cited from earlier work
[1] = Pharmacokinetic evaluation after intramuscular injection, plasma LC/MS; type: in vivo, CD-1 mice; conditions: female, CD-1, mouse, im, 1000 mg/kg
HIV-1NL-43 = test: Antiviral activity in vitro, TZM-bl luciferase reporter assay; type: cell-based; conditions: for IC50: Human immunodeficiency virus 1, TZM-bl, 48 h; for times more potent than free parent drug (IC50 ratio): TZM-bl cells, vs free FTC or free EVG
[2] = Hydrolytic release curves, pH 7.4 PBS, 37 °C; type: physicochemical; conditions: 1 mg/mL, UV-vis
Procedure, shortened: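 Test conjugates at 1 mg/mL were hydrolysed in 0.1 M phosphate-buffered saline, pH 7.4, with continuous stirring at 37 °C, in triplicate. Samples were taken at 1, 3, 7, 10, 14, 17, 21, 24, 28, 31, 35 and 42 days. Released parent drug was measured by UV absorbance at 300 nm or 320 nm, depending on the drug. Data are mean ± standard deviation (n = 3).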

[3] = ref Ho et al., 2018; cited from earlier work
HIV = conditions: ref Agarwal et al., 2013; cited from earlier work

CC/C=C\C/C=C\C/C=C\C/C=C\C/C=C\C/C=C\CCC(=O)O [DHA (Docosahexaenoic acid), Docosahexaenoic acid]
inhibitory potency against CYP3A4 among available PUFA options (CYP3A4): greater inhibitory potency

COc1cc2c(cc1Cc1cccc(Cl)c1F)c(=O)c(C(=O)O)cn2[C@H](CO)C(C)C [EVG (Elvitegravir), Elvitegravir]
AUC(0-t) [1]: 48300 ng·h/mL | Cmax [1]: 1750 ng/mL | half-life [1]: 9.75 h | k el [1]: 1.97e-05 s⁻¹ | IC50 (HIV-1NL-43): 30.9 µM

CC/C=C/C/C=C/C/C=C/C/C=C/C/C=C/C/C=C\CCC(=O)OCC(C(C)C)n1cc(C(=O)O)c(=O)c2cc(Cc3cccc(Cl)c3F)c(OC)cc21 (stereo not shown) [EVG-DHA, 6-(3-chloro-2-fluorobenzyl)-1-(1-(((4Z,7E,10E,13E,16E,19E)-docosa-4,7,10,13,16,19-hexaenoyl)oxy)-3-methylbutan-2-yl)-7-methoxy-4-oxo-1,4-dihydroquinoline-3-carboxylic acid]
period of sustained drug release [2]: 30 days | IC50 (HIV-1NL-43): 0.14 µM | times more potent than free parent drug (IC50 ratio) (HIV-1NL-43): ~ 220 times

Nc1nc(=O)n([C@@H]2CS[C@H](CO)O2)cc1F [FTC (Emtricitabine), Emtricitabine]
AUC(0-t) [1]: 127000 ng·h/mL | Cmax [1]: 41000 ng/mL | half-life [1]: 54.7 h | k el [1]: 3.61e-06 s⁻¹ | IC50 (HIV-1NL-43): 17.2 µM

CC/C=C/C/C=C/C/C=C/C/C=C/C/C=C/C/C=C/CCC(=O)OC[C@@H]1O[C@H](n2cc(F)c(N)nc2=O)CS1 [FTC-DHA, ((2R,5S)-5-(4-amino-5-fluoro-2-oxopyrimidin-1(2H)-yl)-1,3-oxathiolan-2-yl)methyl (4E,7E,10E,13E,16E,19E)-docosa-4,7,10,13,16,19-hexaenoate]
period of sustained drug release [2]: 21 days | IC50 (HIV-1NL-43): 1.39 µM | times more potent than free parent drug (IC50 ratio) (HIV-1NL-43): ~ 12 times

C=C1[C@H](CO)[C@@H](O)C[C@@H]1n1cnc2c(=O)[nH]c(N)nc21 [entecavir]
active antiretroviral released within the first hour [3]: 15–41%

CCCCCCCCCCCCCC(=O)OC[C@@H]1O[C@H](n2cc(F)c(N)nc2=O)CS1 [myristoylated FTC conjugate]
higher anti-HIV activity compared to FTC alone (HIV): 24 times
